These results are taken from ChEMBL document CHEMBL4725371, “A Novel Redox Modulator Induces a GPX4-Mediated Cell Death That Is Dependent on Iron and Reactive Oxygen Species” (J Med Chem, 2020).

For orientation: Tm means the temperature at which the thermal transition is half complete.

Activity calls are given as the source filed them. The rule behind the calls is not given here.

The target in data set [1] is Signal transducer and activator of transcription 3 (Homo sapiens) (UniProt P40763). Nature of the data set: Inhibition of STAT3 phosphorylation in human PANC-1 cells at 1.2 to 1.8 uM measured after 4 hrs by Western blot analysis. The format is cell-based. To be noted: dose microM 1.2-1.8, time 4.0 hrs. In short, it runs like this:
(§1)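 Cells were treated 4 h at the stated concentrations and lysed in RIPA with protease and phosphatase inhibitors. 25 μg protein was resolved on 10% SDS gels, transferred to PVDF and probed for STAT3, pSTAT3, pH2AX and GAPDH. Detection used fluorescent secondary antibodies, with normalisation to loading control.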

The target is the same in data set [2]. Nature of the data set: Inhibition of STAT3 phosphorylation in human MIA PaCa-2 cells at 1 to 1.5 uM measured after 4 hrs by Western blot analysis. The format is cell-based. To be noted: dose microM 1-1.5, time 4.0 hrs. In a few lines: as §1
On the technique in general: A western blot detects proteins with antibodies after separation by electrophoresis.

In data set [3] the test system is MIA PaCa-2. In words: Induction of reactive oxygen species in human MIA PaCa-2 cells assessed as reduction in GSH to GSSG ratio at 1.5 to 6 uM measured after 2 to 4 hrs by GSH/GSSG-glo assay. To be noted: dose microM 1.5-6, time hrs 2-4. The format is functional, cell-based. In a few lines:
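GSH/GSSG-Glo luminescent assay: 15,000–20,000 MIA PaCa-2 cells per well, attached overnight, treated 2 h and 4 h. Cells were lysed with total or oxidized glutathione reagent, then luciferin generation (30 min, room temperature) and detection reagents added. Luminescence was read after 15 min. Ratio was computed from net RLU as (total − GSSG)/(GSSG/2).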

Data set [4] has as its system MIA PaCa-2. In words: Inhibition of colony formation in human MIA PaCa-2 cells at 0.5 uM measured after 7 to 9 days in presence of ferroptosis inhibitor liproxstatin-1 by crystal violet staining based assay. Type of data set: functional, cell-based. As to conditions: time day 7-9. In a few lines: (§2)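 Cells seeded overnight in 96-well plates at 300 cells/well (MIA PaCa-2) or 600 cells/well (BxPC-3), in RPMI 1640 with 10% FBS. Inhibitor added 1 h before compound, then continuous exposure for 7–9 days until control wells were 80–90% confluent. Stained with 0.05% crystal violet for 30 min, imaged after overnight drying and quantified.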

For data set [5], the system named is MIA PaCa-2. In words: Inhibition of colony formation in human MIA PaCa-2 cells at 0.4 to 0.8 uM measured after 7 to 9 days in presence of ferroptosis inhibitor ferrostatin-1 by crystal violet staining based assay. Type of data set: functional, cell-based. To be noted: dose microM 0.4-0.8, time day 7-9. In a few lines:
as §2

The subject of data set [6] is MIA PaCa-2. In words: Inhibition of colony formation in human MIA PaCa-2 cells at 0.4 to 0.8 uM measured after 7 to 9 days in presence of autophagy inhibitor chloroquine by crystal violet staining based assay. The format is functional, cell-based. To be noted: dose microM 0.4-0.8, time day 7-9. In a few lines: as §2
Data set [7] has as its system MIA PaCa-2. In words: Induction of ferroptosis in human MIA PaCa-2 cells assessed as increase in lipid peroxidation measured after 24 hrs by C11-BODIPY dye based fluorescence assay. The format is functional, cell-based. In short, it runs like this: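 MIA PaCa-2 cells were treated for the set time, then given 10 μM C11-BODIPY for 30 min at 37 °C and washed. Fluorescence was read at 581/591 nm (reduced dye) and 488/510 nm (oxidized dye). The intensity ratio was compared by unpaired t-test.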

Data set [8] has as its system MIA PaCa-2. Nature of the data set: Down regulation of PNPT1 expression in human MIA PaCa-2 cells at 3 times IC50 measured after 4 hrs by proteomics analysis. Type of data set: functional, cell-based.
Data set [9] addresses T1, Phospholipid hydroperoxide glutathione peroxidase GPX4 (Homo sapiens) (UniProt P36969).
T1 sequence (whole entry): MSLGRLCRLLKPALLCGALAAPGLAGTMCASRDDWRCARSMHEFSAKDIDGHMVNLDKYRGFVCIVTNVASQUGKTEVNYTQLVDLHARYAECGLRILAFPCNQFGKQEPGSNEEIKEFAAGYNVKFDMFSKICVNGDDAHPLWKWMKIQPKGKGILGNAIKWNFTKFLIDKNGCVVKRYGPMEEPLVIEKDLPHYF
Nature of the data set: Binding affinity to GPX4 in human MIA PaCa-2 cells assessed as protein destabilization by measuring melting temperature at 100 uM measured after 1 hr by thermal shift assay (reference value: 60.34 degreeC). The format is cell-based.

Data set [10] addresses T1, Phospholipid hydroperoxide glutathione peroxidase GPX4 (Homo sapiens). In words: Binding affinity to GPX4 in human PANC-1 cells assessed as protein destabilization by measuring reduction in melting temperature at 100 uM measured after 1 hr by thermal shift assay. The format is cell-based.
The test system of data set [11] is MIA PaCa-2. In words: Down regulation of PNPT1 gene expression in human MIA PaCa-2 cells at 3 times IC50 measured after 4 hrs by Trizol reagent based Bru labelling based gene sequence analysis. The format is functional, cell-based. In short, it runs like this:
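Bru-seq: 2 × 10⁶ cells were seeded in duplicate and treated at 3 × IC50 for 4 h. Bromouridine (2 mM final) was added for the last 30 min at 37 °C. Total RNA was extracted in TRIzol. BrU-labelled RNA was captured with anti-BrdU magnetic beads, made into cDNA libraries and deep-sequenced.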

Data set [12] has as its system MIA PaCa-2. Nature of the data set: Down regulation of PNPT1 expression in human MIA PaCa-2 cells at 1.2 uM measured after 24 hrs by proteomics analysis. Type of data set: functional, cell-based. In a few lines: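 MIA PaCa-2 cells were treated with 1.2 μM compound or DMSO for 24 h and lysed in RIPA buffer. 75 μg protein per sample was run in duplicate by TMT10plex-labelled proteomics. Abundance ratio was taken as treatment over control. Changes of at least 1.5-fold at FDR < 0.05 were scored.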

Data set [13] has as its system MIA PaCa-2. In words: Down regulation of LRPPRC expression in human MIA PaCa-2 cells at 3 times IC50 measured after 4 hrs in presence of NAC by proteomics analysis. Type of data set: functional, cell-based.
The test system of data set [14] is MIA PaCa-2. In words: Down regulation of PNPT1 expression in human MIA PaCa-2 cells at 3 times IC50 measured after 4 hrs in presence of NAC by proteomics analysis. Type of data set: functional, cell-based.
The subject of a further data set is PANC-1. In words: Down regulation of LRPPRC expression in human PANC-1 cells at 3 times IC50 measured after 1 to 24 hrs by proteomics analysis. The format is functional, cell-based. As to conditions: time hrs 1-24.
The nature of data set [15]: Toxicity in CD-1 mouse assessed as death at 10 mg/kg, iv. To be noted: in vivo. Type of data set: organism-based. In a few lines: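 CD-1 mice given a single IV injection at 10 mg/kg, three mice per group. Blood was drawn into heparinized pipettes at 0.5, 2, 4 and 7 h for plasma LC-MS/MS. Deaths were noted over the course of the study.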
A short description of data set [16]: Drug metabolism in mouse plasma assessed as 6-[4-[(3S,5R)-3,5-dihydroxy-4-methyl-piperazin-1-yl]anilino]quinazoline-5,8-dione formation at 500 uM measured after 0.5 hrs by LC-MS/MS analysis. Type of data set: ADME, cell-free. In short, it runs like this: (§3)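 Compound (500 μM DMSO stock, 1 μL per 500 μL) was incubated in pooled mouse plasma. Samples were taken at 0.5 h and metabolites identified by LC-MS/MS.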

Data set [17] in a line: Drug metabolism in mouse plasma assessed as 7-hydroxy-6-[4-(4-methylpiperazin-1-yl)anilino]-6,7-dihydroquinazoline-5,8-dione formation at 500 uM measured after 0.5 hrs by LC-MS/MS analysis. The format is ADME, cell-free. In short, it runs like this: as §3
Data set [18] in a line: Drug metabolism in mouse plasma assessed as 2-amino-3-[6-[4-(4-methylpiperazin-1-yl)anilino]-5,8-dioxo-quinazolin-7-yl]sulfanyl-propanoic acid formation at 500 uM measured after 0.5 hrs by LC-MS/MS analysis. The format is ADME, cell-free. In a few lines:
as §3

A short description of data set [19]: Drug metabolism in mouse plasma assessed as 5,8-dimethoxy-N-[4-(4-methylpiperazin-1-yl)phenyl]quinazolin-6-amine formation at 500 uM measured after 0.5 hrs by LC-MS/MS analysis. Type of data set: ADME, cell-free. In a few lines:
as §3

Signal transducer and activator of transcription 3 (Homo sapiens), sequence (P40763 whole entry): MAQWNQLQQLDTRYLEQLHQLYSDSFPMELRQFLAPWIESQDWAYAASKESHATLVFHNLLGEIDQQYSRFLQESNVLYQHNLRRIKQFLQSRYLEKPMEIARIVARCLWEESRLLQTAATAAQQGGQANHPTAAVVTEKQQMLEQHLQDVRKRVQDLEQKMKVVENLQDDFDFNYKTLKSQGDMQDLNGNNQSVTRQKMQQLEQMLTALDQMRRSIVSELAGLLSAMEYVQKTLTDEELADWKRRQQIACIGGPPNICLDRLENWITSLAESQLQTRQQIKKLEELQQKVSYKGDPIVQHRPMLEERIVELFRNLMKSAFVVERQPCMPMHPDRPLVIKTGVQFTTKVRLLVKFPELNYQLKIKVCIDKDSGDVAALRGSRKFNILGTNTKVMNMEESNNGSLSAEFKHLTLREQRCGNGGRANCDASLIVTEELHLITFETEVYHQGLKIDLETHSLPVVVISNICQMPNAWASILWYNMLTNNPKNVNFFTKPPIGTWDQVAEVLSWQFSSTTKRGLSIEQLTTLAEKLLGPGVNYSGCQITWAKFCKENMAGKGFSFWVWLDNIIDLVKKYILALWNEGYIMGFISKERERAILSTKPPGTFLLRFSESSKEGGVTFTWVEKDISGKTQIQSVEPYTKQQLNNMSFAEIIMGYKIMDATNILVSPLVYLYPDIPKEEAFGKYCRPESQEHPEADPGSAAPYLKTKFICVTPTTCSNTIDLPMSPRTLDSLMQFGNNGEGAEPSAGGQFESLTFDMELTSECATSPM

On to `CN1CCN(c2ccc(NC3=CC(=O)c4ncncc4C3=O)cc2)CC1`, for which the inhibition result (in data set [1]; in data set [2]; in the data set with MIA PaCa-2 [5]; in the data set with MIA PaCa-2 [6]) was “Active” in each case. The result (in the data set on MIA PaCa-2 [3]; in the data set on MIA PaCa-2 [8]; in data set [10]; in the data set with MIA PaCa-2 [11]; in the data set with MIA PaCa-2 [12]; in the data set on MIA PaCa-2 [13]) was Active. Further, the outcome in the data set on MIA PaCa-2 [14] was Active. For the same compound, the inhibition entry in the data set with MIA PaCa-2 [4] was “inactive”. The Activity result was “Dose-dependent effect” in the data set with MIA PaCa-2 [7] and “Toxic” in data set [15]. Besides, in data set [9], the Tm was found to be 57.6 °C. The result in the data set with PANC-1 was inactive. The Drug metabolism result in data set [16], in data set [17], in data set [18] and in data set [19] was “Metabolite_Detected” in each case.
